Data set [1] concerns the target T1, Free fatty acid receptor 1 (Homo sapiens, UniProt O14842). As to the kind of experiment: Agonist activity at human GPR40 expressed in CHO cells assessed as intracellular calcium mobilization by FLIPR assay. Type of data set: functional, cell-based. The procedure, abridged: (§1)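 Intracellular calcium flux read on a fluorometric imaging plate reader, giving EC50 (nM). Each reported value is the mean of at least 3 experiments, with standard deviations below 75% of the average.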

In data set [2] the target is Free fatty acid receptor 1 (Mus musculus, UniProt Q76JU9). As to the kind of experiment: Agonist activity at mouse GPR40 expressed in CHO cells assessed as intracellular calcium mobilization by FLIPR assay. Type of data set: functional, cell-based. In short, it runs like this:
as §1
A general note: Calcium flux is commonly read through the fluorescence of an indicator in the cells.

Data set [3] concerns the target T1, Free fatty acid receptor 1. As to the kind of experiment: Inhibition of human GPR40 expressed in CHO cells by SPA based binding assay. Format: cell-based. In short, it runs like this:
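Scintillation proximity binding assay using receptor isolated from CHO cells overexpressing human GPR40, giving IC50 (nM). Each value is the mean of at least 3 experiments, with standard deviations below 75% of the average.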

Data set [4] has as its target T1, Free fatty acid receptor 1. As to the kind of experiment: Agonist activity at human GPR40 expressed in HEK293 cells assessed as [3H]IP3 production in presence of 10% human serum. Format: functional, cell-based. In short, it runs like this:
(§2)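 IP3 production was measured in human cells as EC50 (nM). One condition included 10% human serum and the other 0.4% serum albumin, to reflect plasma protein binding.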

In data set [5] the target is T1, Free fatty acid receptor 1. Nature of the data set: Agonist activity at human GPR40 expressed in HEK293 cells assessed as [3H]IP3 production in presence of 0.4% serum albumin. Format: functional, cell-based. In short, it runs like this: as §2
Data set [6] is described as follows: Plasma clearance in mouse. Format: ADME, organism-based.
Data set [7] can be described thus: Volume of distribution in mouse. Format: ADME, organism-based. Conditions: in vivo.
A short description of data set [8]: Half life in mouse. Type of data set: ADME, organism-based. The settings on record: in vivo.
Data set [9] can be described thus: Oral bioavailability in mouse. Type of data set: ADME, organism-based. The settings on record: in vivo.
Data set [10] in a line: Cmax in mouse. Type of data set: ADME, organism-based. The settings on record: in vivo.
Data set [11] in a line: Tmax in mouse. Format: ADME, organism-based. Conditions: in vivo.
The subject of a further data set is Mus musculus. As to the kind of experiment: Inhibition of glucose AUC in dextrose-treated lean mouse blood at 10 mg/kg, po treated 1 hr prior to dextrose challenge by intraperitoneal glucose tolerance test. Format: functional.
In the next data set the target is Cytochrome P450 2C9 (Homo sapiens, UniProt P11712). Nature of the data set: Inhibition of CYP2C9. Format: ADME.
A further data set deals with Cytochrome P450 2D6 (Homo sapiens, UniProt P10635). As to the kind of experiment: Inhibition of CYP2D6. Type of data set: ADME.
The next data set has as its target Cytochrome P450 3A4 (Homo sapiens, UniProt P08684). Nature of the data set: Inhibition of CYP3A4. Format: ADME.
The target in data set [12] is Voltage-gated inwardly rectifying potassium channel KCNH2 (Homo sapiens, UniProt Q12809). Nature of the data set: Inhibition of human ERG.
The target in data set [13] is Voltage-dependent L-type calcium channel subunit alpha-1C (Homo sapiens, UniProt Q13936). As to the kind of experiment: Inhibition of Cav1.2 calcium channel.

Molecules are shown by their SMILES. A value given as a limit tells only on which side of the number the result lay.

Chain of Free fatty acid receptor 1 (Mus musculus, UniProt Q76JU9) (Q76JU9 whole entry): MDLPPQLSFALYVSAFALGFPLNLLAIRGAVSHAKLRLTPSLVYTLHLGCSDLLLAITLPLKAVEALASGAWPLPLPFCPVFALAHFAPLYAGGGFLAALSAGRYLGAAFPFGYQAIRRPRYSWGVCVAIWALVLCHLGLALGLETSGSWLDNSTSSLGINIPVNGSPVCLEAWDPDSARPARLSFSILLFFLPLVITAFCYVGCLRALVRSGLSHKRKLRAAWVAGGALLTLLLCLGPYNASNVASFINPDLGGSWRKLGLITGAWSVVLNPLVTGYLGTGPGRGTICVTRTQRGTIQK
T1 sequence (O14842 whole entry): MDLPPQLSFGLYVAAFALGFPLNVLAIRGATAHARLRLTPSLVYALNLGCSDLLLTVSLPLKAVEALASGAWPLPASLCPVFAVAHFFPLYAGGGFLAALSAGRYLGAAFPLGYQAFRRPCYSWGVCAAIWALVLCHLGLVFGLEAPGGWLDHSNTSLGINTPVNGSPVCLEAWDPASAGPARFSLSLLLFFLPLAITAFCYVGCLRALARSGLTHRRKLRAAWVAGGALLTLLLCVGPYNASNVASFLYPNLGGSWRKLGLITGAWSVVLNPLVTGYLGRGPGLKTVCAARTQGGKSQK
Chain of Cytochrome P450 3A4 (P08684 whole entry): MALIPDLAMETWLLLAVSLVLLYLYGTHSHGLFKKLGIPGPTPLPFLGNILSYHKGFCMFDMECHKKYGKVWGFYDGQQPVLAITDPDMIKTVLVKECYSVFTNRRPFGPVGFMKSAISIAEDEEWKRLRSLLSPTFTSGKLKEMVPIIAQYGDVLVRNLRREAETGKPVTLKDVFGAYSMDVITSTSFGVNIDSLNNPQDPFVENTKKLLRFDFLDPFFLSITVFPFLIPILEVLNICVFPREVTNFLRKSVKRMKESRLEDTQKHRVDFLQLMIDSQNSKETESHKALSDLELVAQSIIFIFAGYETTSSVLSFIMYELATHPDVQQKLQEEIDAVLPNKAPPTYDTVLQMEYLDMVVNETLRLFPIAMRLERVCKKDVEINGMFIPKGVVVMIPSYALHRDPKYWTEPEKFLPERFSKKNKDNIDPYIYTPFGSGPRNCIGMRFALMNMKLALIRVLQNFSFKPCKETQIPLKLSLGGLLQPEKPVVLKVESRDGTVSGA
Chain of Voltage-dependent L-type calcium channel subunit alpha-1C (Q13936 whole entry): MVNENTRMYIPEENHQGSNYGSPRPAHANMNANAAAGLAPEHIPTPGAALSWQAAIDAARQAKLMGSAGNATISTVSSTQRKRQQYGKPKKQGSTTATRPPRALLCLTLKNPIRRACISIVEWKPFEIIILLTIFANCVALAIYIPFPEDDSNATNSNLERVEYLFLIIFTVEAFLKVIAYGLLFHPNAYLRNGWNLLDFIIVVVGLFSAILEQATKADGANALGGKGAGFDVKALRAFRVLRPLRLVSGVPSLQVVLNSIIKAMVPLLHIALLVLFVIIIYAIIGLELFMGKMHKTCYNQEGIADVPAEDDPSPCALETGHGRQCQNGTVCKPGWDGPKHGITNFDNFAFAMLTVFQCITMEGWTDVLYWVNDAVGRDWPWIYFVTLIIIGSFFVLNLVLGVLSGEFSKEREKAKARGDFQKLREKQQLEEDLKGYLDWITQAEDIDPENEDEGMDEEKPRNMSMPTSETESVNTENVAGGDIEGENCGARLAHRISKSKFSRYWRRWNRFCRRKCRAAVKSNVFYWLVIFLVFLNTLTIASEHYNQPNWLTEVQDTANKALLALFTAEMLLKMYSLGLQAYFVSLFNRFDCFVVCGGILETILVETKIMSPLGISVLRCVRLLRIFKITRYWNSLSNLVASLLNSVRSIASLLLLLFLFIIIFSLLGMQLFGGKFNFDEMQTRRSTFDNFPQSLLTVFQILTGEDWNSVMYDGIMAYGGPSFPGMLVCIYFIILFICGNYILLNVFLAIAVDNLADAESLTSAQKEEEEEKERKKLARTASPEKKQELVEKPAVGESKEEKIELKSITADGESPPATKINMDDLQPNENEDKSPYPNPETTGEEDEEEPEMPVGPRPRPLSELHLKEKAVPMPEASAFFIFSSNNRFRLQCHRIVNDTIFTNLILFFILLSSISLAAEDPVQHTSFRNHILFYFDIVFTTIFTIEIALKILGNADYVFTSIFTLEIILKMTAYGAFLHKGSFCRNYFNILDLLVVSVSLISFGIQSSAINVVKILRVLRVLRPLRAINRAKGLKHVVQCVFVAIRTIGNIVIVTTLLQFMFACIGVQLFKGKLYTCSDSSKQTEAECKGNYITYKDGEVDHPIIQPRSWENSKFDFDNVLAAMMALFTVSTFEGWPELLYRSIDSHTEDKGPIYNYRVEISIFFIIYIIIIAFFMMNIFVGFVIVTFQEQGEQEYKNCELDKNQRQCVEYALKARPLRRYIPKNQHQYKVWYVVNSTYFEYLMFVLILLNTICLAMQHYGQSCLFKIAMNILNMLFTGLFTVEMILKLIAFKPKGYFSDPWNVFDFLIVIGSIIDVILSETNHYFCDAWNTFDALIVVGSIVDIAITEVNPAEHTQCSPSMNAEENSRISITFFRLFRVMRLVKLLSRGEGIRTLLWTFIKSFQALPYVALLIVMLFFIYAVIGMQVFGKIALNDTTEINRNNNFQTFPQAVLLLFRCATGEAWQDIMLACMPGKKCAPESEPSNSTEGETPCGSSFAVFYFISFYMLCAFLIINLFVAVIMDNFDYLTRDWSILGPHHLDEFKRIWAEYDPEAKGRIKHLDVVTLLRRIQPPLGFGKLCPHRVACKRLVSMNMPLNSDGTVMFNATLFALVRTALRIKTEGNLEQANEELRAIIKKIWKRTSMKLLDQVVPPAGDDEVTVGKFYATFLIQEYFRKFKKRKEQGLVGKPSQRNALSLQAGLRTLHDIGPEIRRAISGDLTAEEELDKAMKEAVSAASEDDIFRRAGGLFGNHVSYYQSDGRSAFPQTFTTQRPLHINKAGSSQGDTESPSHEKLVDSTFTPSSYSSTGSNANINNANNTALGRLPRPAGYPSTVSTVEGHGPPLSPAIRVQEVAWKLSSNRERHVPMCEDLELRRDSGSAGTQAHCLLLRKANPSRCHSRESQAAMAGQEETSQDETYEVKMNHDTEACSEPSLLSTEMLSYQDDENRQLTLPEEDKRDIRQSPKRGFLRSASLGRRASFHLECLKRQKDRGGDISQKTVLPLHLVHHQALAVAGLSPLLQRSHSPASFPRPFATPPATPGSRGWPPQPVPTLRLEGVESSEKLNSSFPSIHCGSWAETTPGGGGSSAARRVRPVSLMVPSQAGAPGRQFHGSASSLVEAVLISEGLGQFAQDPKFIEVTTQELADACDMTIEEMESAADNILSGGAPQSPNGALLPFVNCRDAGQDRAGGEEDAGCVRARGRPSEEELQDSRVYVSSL
Chain of Voltage-gated inwardly rectifying potassium channel KCNH2 (Q12809 whole entry): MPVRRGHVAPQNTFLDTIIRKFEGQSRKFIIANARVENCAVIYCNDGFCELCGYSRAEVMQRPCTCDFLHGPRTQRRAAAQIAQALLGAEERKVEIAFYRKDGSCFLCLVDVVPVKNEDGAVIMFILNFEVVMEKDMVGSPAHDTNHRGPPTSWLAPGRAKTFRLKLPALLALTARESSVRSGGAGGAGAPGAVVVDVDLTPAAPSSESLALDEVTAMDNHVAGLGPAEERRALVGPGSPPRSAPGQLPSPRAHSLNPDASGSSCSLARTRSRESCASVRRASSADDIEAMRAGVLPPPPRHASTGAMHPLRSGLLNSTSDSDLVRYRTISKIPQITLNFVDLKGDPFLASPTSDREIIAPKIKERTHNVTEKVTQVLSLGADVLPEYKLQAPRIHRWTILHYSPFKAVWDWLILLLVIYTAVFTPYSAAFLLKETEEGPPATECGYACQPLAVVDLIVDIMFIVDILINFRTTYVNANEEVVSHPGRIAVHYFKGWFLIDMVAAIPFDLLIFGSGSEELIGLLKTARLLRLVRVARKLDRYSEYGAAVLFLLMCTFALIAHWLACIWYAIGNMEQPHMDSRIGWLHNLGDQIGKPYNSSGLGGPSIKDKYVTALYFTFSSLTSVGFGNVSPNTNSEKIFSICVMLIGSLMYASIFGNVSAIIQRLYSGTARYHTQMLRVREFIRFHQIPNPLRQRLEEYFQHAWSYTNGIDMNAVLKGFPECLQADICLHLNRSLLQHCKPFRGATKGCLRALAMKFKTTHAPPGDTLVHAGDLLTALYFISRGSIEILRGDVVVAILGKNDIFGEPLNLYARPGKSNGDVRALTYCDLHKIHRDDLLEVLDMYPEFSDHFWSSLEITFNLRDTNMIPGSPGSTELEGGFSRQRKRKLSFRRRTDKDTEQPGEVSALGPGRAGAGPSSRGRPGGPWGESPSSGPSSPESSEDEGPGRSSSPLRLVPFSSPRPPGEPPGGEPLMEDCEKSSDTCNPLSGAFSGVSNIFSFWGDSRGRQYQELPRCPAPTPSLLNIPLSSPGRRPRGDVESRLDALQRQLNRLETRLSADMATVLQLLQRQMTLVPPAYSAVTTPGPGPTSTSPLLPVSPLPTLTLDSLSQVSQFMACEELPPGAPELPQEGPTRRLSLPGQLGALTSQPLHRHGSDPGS
Chain of Cytochrome P450 2D6 (P10635 whole entry): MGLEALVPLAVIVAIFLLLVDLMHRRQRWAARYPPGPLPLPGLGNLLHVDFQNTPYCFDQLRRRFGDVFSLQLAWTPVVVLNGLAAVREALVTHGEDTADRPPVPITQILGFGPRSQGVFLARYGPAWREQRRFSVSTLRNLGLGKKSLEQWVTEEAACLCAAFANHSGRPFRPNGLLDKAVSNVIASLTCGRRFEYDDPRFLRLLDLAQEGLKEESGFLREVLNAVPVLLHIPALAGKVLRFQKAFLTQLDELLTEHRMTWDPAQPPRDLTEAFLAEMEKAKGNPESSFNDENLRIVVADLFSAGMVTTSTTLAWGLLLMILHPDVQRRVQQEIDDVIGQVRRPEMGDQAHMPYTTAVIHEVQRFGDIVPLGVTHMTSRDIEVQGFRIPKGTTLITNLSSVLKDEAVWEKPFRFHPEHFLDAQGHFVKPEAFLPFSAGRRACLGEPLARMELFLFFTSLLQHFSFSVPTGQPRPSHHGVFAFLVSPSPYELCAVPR

As usually defined, the EC50 is the midpoint of the concentration-response curve. For the compound `CC(CC(=O)O)c1ccc(Oc2ccc(Cl)cc2Cl)cc1` (racemic), the half-maximal effective concentration (EC50) in [1] was 2480 nM.
Still for that read-out and setting: to `O=C(O)CCc1ccc(Oc2ccc(Cl)cc2Cl)cc1` belongs 1360 nM.
The term IC50 denotes the point on the concentration scale where inhibition reaches its midpoint. With `CC#CC(CC(=O)O)c1ccc(OC2CCCC2)cc1` (racemic), the half-maximal effective concentration (EC50) in data set [1] was 114 nM; in [2], 124 nM. Further, the concentration for half-maximal inhibition (IC50) in [3] is 312 nM.
Broadly, the clearance is the volume of plasma or blood freed of the substance per unit of time. Lower therefore signals a low capacity for elimination. What is called Vd is the apparent volume that relates the amount in the body to the concentration in plasma or blood. A high value points to extensive tissue distribution. The half-life is the time in which the quantity being followed falls by half. Higher therefore signals slow decline. One may read the Cmax as the highest concentration seen after dosing. As a reminder, the Tmax is the time from dosing to the highest level. For orientation: inhibition in vivo means the change of the read-out against control, counted positive when it falls. A high value points to a response far below the control. With `CC#CC(CC(=O)O)c1ccc(Oc2ccc(C(F)(F)F)cc2OC(F)F)cc1` (racemic), the EC50 turned out to be 71 nM in data set [1], 77 nM in data set [2], 436 nM in [4] and 455 nM in [5]. For the same compound, the 50% inhibitory concentration (IC50) in [3] was 12 nM; against Cytochrome P450 2C9 it was greater than 50 µM; at Cytochrome P450 2D6, greater than 50 µM; against Cytochrome P450 3A4 it was greater than 50 µM; in data set [12], greater than 60 µM; in data set [13], greater than 30 µM. The compound also gave a clearance in data set [6] of 0.49 mL/min/kg. In addition, in data set [7], the Vd was 0.31 L/kg. In data set [8], this compound showed a half-life of 468 min. For the same compound, the bioavailability in data set [9] stood at 112%. In data set [10], this compound yielded a Cmax of 12 µM. Also, in [11], the Tmax was determined as 4 h. Also, 10 mg/kg produced 66% inhibition in vivo with Mus musculus.
As for `CC#CC(c1ccc(OCc2ccccc2)cc1)C1OC(=O)NC1=O` (racemic), the EC50 in data set [1] is 954 nM; in [2] it was 3710 nM. This compound also returned an IC50 in [3] of 4400 nM.
Take `O=C1NC(=O)C(Cc2ccc(Oc3ccc(F)cc3)cc2)S1` (stereo unspecified): in [1], the EC50 was determined as 474 nM.
Consider `CC#C[C@H](c1ccc(Oc2ccc(C(F)(F)F)cc2OC(F)F)cc1)[C@H]1OC(=O)NC1=O` (racemic), for which the EC50 in data set [1] is 7580 nM; in data set [2] it was 7060 nM. This compound also showed an IC50 in [3] of 2410 nM.
Consider `CC#CC(CC(=O)O)c1ccc(Oc2ccc(C(F)(F)F)c3ccccc23)cc1` (racemic), for which the EC50 in [1] was 1400 nM; in [2], 1250 nM. For the same compound, the IC50 in [3] was 211 nM.
For `CC#CC(CC(=O)O)c1ccc(OC2CCCc3nc(-c4ccc(C)cc4)sc32)cc1` (mixture of isomers), in that order: 51 nM, 100 nM and 23 nM.
As to `CC#CC(CC(=O)O)c1ccc(Oc2ccc(C#N)cc2Cl)cc1` (racemic), the EC50 in [1] came out at 42 nM; in data set [2], 48 nM; in data set [4], 519 nM; in [5] it was 597 nM. This compound yielded a half-inhibitory concentration (IC50) in [3] of 23 nM.
For the compound `O=C(O)CCc1ccc(Oc2ccc(C(F)(F)F)cc2Cl)cc1`, the EC50 in data set [1] is 686 nM.
On to `CC#CC(CC(=O)O)c1ccc(Oc2ccc(C#N)c3ccccc23)cc1` (racemic), for which the EC50 amounted to 53 nM in data set [1], 93 nM in data set [2], 172 nM in data set [4] and 247 nM in data set [5]. In data set [3], this compound displayed an IC50 of 13 nM.
As to `O=C(O)C(Cc1ccc(Oc2ccc(C(F)(F)F)cc2Cl)cc1)C(=O)O`, the EC50 in [1] is 970 nM.
As for `CC#C[C@]1(c2ccc(Oc3ccc(C(F)(F)F)cc3Cl)cc2)C[C@@H]1C(=O)O` (racemic), the EC50 in data set [1] was 2820 nM; in data set [2], 871 nM. The compound further yielded an IC50 in data set [3] of 3440 nM.
As for `CC#CC(CC(=O)O)c1ccc(Oc2ccc(C#N)cc2Br)cc1` (racemic), the values for the concentration giving a half-maximal response (EC50) in data set [1] and in data set [2] were 85 nM and 88 nM, respectively. Further, the IC50 in data set [3] amounted to 36 nM.
For `CC#CC(CC(=O)O)c1ccc(Oc2ccc(C(F)(F)F)cc2C)cc1` (racemic), in that order: 94 nM, 127 nM and 40 nM.
`CC#CC(CC(=O)O)c1ccc(Oc2ccc(C(F)(F)F)cc2OC(F)F)cc1F` (racemic): the EC50 in [1] stood at 113 nM; in data set [2], 104 nM; in data set [4], 306 nM; in data set [5] it was 349 nM. The IC50 in data set [3] was 49 nM; at Cytochrome P450 2C9, 28 µM; on Cytochrome P450 2D6, greater than 50 µM; against Cytochrome P450 3A4 it was greater than 50 µM; in data set [12] it was 25 µM; in [13], 25.6 µM.
For `CC#CC(CC(=O)O)c1ccc(Oc2nccnc2C#N)cc1` (racemic), the values for the EC50 in data set [1] and in [2] were 1580 nM and 985 nM, respectively. This compound also had an IC50 in data set [3] of 2490 nM.
Turning to `CC#CC(c1ccc(Oc2ccc(C(F)(F)F)cc2OC(F)F)cc1)C1OC(=O)NC1=O` (racemic), the EC50 in data set [1] came out at 124 nM; in data set [2] it was 266 nM; in data set [4], 224 nM; in data set [5] it was 249 nM. Moreover, the concentration for half-maximal inhibition (IC50) in [3] turned out to be 19 nM.
With `CC#C[C@]1(c2ccc(Oc3ccc(C(F)(F)F)cc3Cl)cc2)C[C@H]1C(=O)O` (racemic), the EC50 in [1] is 24500 nM; in [2], greater than 40000 nM. For the same compound, the half-maximal inhibitory concentration (IC50) in data set [3] was greater than 10000 nM.
For the compound `CC#CC(CC(=O)O)c1ccc(Oc2ncc(Br)cn2)cc1` (racemic), the EC50 amounted to 1570 nM in data set [1] and 1480 nM in data set [2]. The 50% inhibitory concentration (IC50) in data set [3] was determined as 433 nM.
Take `CC#CC(CC(=O)O)c1ccc(Oc2nccc3ccccc23)cc1` (racemic): the EC50 in data set [1] stood at 394 nM; in [2], 149 nM. Moreover, the half-maximal inhibitory concentration (IC50) in data set [3] turned out to be 342 nM.
`CC#CC(CC(=O)O)c1ccc(Oc2ncc(C(F)(F)F)cc2Cl)cc1` (racemic): the EC50 in [1] was 108 nM; in [2] it was 95 nM; in [4], 409 nM. In data set [3], this compound had a concentration for half-maximal inhibition (IC50) of 30 nM.
On to `CC#CC(CC(=O)O)c1ccc(O[C@@H]2CCc3ccccc32)cc1` (mixture of isomers), for which the EC50 came to 31 nM in data set [1] and 47 nM in data set [2]. In [3], this compound came in with a half-maximal inhibitory concentration (IC50) of 42 nM.
For `CC#C[C@@H](c1ccc(Oc2ccc(C(F)(F)F)cc2OC(F)F)cc1)[C@H]1OC(=O)NC1=O` (racemic), the values for the EC50 in data set [1] and in data set [2] were 130 nM and 136 nM, respectively. Further, the values for the IC50 (in data set [3]; against Cytochrome P450 3A4; in data set [13]) were 151 nM, greater than 50 µM and 5.1 µM, respectively. Besides, the clearance in data set [6] amounted to 0.85 mL/min/kg. This compound also returned a volume of distribution (Vd) in data set [7] of 0.47 L/kg. The half-life in data set [8] was 420 min. Also, the bioavailability in [9] came to 93%. Further, the Cmax in data set [10] came out at 5.5 µM. In addition, in data set [11], the time of peak concentration (Tmax) was 4.7 h.

For the origin of these results see ChEMBL document CHEMBL1777807, “3-Substituted 3-(4-aryloxyaryl)-propanoic acids as GPR40 agonists” (Bioorg Med Chem Lett, 2011).
